The values that follow come from ChEMBL document CHEMBL3045796, “Neonicotinoid insecticides: molecular features conferring selectivity for insect versus mammalian nicotinic receptors” (J Agric Food Chem, 2000).

pIC50: −log10 of the molar value.

Data set [1] is described as follows: Toxicity in ip dosed Mus musculus (mouse). The settings on record: in vivo. It counts as organism-based.
Data set [2] concerns the target T1, Acetylcholine receptor subunit beta-like 2 (Drosophila melanogaster, UniProt P25162).
T1 sequence (P25162 whole entry): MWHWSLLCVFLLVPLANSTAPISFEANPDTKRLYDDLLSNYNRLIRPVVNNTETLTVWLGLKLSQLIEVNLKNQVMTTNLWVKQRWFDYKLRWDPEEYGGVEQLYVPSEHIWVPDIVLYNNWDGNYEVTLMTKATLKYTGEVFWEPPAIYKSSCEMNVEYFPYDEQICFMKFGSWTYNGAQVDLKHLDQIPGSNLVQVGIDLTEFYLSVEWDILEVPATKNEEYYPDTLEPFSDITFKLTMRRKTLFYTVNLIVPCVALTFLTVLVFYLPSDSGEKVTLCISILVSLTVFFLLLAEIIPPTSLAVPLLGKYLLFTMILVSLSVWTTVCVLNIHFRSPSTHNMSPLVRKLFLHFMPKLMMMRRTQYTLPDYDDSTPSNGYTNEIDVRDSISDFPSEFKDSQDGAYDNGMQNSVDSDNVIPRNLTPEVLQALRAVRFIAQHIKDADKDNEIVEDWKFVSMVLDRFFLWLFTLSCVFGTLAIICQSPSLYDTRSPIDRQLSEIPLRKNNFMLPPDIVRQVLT
In words: Inhibition of [3H]IMI binding to Drosophila melanogaster neuronal acetylcholine receptor.

The nature of data set [3]: Retention time under neutral conditions using H20/MeOH (1:1) mobile phase by HPLC method. It counts as physicochemical. An outline of the steps: (§1)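 Reversed-phase HPLC at a flow rate of 0.7 mL/min, with a void volume of 2.46 min. Each retention time is the mean of three runs under that mobile-phase condition.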
Data set [4] concerns the target Acetylcholine receptor subunit alpha (Homo sapiens, UniProt P02708+P07510+P11230+Q07001). In words: Inhibition of [125I]alpha-BGT binding to alpha1 nicotinic acetylcholine receptor in Homo sapiens (human) TE671 cells co-expressing gammaalpha1deltabeta1 nicotinic acetylcholine receptor subunits.
Data set [5] in a line: Retention time under acidic conditions using H20/MeOH mobile phase containing 0.1% TFA (1:1) by HPLC method. It counts as physicochemical. An outline of the steps:
as §1

Data set [6] can be described thus: Retention time under basic conditions using 20 mM Na2HPO4 (pH9.9)/MeOH (1:1) mobile phase by HPLC method. It counts as physicochemical. The settings on record: buffer, pH 9.9. An outline of the steps: as §1
In another data set the test system is Musca domestica. The data set is described as follows: Toxicity against Musca domestica (house fly) dosed with compound through intra-thoracic injection pre-treated with 100 ug/g metabolic detoxification inhibitor O-propyl O-(2-propynyl)phenylphosphonate. It counts as functional.
Data set [7] has as its target Neuronal acetylcholine receptor subunit alpha-4 (Mus musculus, UniProt O70174). The data set is described as follows: Inhibition of [3H]nicotine binding to alpha4 nicotinic acetylcholine receptor in Mus musculus (mouse) M10 cells co-expressing beta2 nicotinic acetylcholine receptor subunits. It counts as cell-based.
The target of data set [8] is Neuronal acetylcholine receptor subunit alpha-7 (Homo sapiens, UniProt P36544). In words: Inhibition of [125I]alpha-BGT binding to alpha7 nicotinic acetylcholine receptor in Homo sapiens (human) SH-SY5Y cells.
Chain of Neuronal acetylcholine receptor subunit alpha-7 (P36544 whole entry): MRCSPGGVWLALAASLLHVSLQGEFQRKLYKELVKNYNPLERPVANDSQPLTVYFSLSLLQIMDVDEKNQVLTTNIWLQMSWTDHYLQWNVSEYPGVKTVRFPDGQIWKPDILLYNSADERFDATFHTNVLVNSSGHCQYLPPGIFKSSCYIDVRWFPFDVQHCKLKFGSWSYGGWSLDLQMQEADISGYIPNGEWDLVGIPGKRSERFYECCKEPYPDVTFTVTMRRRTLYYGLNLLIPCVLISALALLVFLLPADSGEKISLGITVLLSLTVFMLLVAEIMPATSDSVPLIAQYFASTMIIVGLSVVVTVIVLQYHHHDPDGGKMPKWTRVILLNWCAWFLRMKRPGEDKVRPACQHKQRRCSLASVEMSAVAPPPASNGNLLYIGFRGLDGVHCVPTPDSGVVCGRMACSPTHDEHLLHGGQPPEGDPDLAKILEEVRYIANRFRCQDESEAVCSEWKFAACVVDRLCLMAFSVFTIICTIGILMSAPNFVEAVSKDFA
Data set [9] has as its target Neuronal acetylcholine receptor subunit alpha-3 (Homo sapiens, UniProt P32297). The data set is described as follows: Inhibition of [3H]nicotine binding to alpha3 nicotinic acetylcholine receptor in Homo sapiens (human) SH-SY5Y cells co-expressing beta2beta4alpha5 Nicotinic acetylcholine receptor subunits. In kind it is cell-based.
For data set [10], the target named is Acetylcholine receptor subunit alpha (Homo sapiens) (UniProt P02708). The data set is described as follows: Inhibition of […] binding to alpha1 nicotinic acetylcholine receptor in Homo sapiens (human) TE671 cells co-expressing gammaalpha1deltabeta1 nicotinic acetylcholine receptor at >300 uM. In kind it is cell-based. The settings on record: TE-671.
Chain of Acetylcholine receptor subunit alpha (Homo sapiens) (P02708 whole entry): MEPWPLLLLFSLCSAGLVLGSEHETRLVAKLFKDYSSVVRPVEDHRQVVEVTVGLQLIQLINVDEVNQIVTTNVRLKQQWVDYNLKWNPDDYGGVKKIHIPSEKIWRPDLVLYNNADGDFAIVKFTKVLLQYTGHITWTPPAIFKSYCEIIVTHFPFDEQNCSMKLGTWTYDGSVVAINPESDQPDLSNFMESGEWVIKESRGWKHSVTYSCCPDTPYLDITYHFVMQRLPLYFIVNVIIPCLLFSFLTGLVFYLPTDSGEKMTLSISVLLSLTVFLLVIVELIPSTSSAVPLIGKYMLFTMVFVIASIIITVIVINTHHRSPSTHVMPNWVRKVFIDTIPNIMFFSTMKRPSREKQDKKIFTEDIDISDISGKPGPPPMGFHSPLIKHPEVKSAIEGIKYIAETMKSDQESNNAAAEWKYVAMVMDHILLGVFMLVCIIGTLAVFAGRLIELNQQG

Chain of Neuronal acetylcholine receptor subunit alpha-3 (P32297 whole entry): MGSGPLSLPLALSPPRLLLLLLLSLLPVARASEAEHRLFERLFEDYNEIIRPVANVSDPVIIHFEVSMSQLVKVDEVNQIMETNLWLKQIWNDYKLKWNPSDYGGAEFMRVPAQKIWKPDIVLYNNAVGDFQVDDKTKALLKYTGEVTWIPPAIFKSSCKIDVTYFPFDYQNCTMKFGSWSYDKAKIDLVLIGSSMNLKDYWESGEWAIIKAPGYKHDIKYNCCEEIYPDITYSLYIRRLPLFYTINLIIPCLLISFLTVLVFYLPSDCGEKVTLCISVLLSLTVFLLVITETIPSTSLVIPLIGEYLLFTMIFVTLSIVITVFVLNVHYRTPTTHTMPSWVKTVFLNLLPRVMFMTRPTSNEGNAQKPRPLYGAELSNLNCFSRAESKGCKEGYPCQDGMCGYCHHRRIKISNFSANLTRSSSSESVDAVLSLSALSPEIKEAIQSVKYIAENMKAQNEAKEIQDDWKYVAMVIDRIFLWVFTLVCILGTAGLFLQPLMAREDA
Chain of Acetylcholine receptor subunit alpha (P02708 whole entry, one chain of several): as the sequence (P02708 whole entry) above
Chain of Neuronal acetylcholine receptor subunit alpha-4 (O70174 whole entry): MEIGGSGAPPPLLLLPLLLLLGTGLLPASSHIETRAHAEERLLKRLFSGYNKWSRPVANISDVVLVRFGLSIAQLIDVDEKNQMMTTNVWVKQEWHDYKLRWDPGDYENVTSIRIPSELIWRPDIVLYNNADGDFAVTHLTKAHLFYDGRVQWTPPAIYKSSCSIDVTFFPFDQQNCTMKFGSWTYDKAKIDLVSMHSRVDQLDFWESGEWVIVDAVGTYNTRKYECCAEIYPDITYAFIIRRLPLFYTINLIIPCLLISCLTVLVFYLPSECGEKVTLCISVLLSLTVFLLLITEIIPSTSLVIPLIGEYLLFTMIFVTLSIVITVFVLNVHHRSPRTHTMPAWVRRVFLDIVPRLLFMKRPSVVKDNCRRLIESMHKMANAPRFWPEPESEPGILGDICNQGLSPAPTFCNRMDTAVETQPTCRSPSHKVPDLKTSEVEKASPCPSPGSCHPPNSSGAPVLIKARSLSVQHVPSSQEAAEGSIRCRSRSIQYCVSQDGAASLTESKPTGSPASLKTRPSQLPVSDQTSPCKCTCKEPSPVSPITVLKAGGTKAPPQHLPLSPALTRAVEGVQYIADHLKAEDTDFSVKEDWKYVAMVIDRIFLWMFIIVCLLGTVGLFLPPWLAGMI

Usually LD50 stands for the dose at which mortality reaches 50%. A word on the pIC50: it is −log10 of the IC50, conventionally taken in molar units. A high value points to a small IC50. With `N=C1SCCN1Cc1ccc(Cl)nc1` [DESCYANOTHIACLOPRID], the results for the 50% lethal dose (LD50) (in [1]; in the data set on Musca domestica) were 0.7 mg/kg and > 5 mg/kg, respectively. The pIC50 in data set [2] was 6.70; in data set [4], 5.22; in [7] it was 8.36; in data set [8], 5.22. The Retention_time in data set [3] was 3 min; in [5], 2.84 min; in data set [6] it was 4.23 min.

Consider `N=C1NCCN1Cc1ccc(Cl)nc1` [DESNITROIMIDACLOPRID], for which the values for the LD50 (in data set [1]; with Musca domestica) were 6 mg/kg and > 5 mg/kg, respectively. The pIC50 in data set [2] is 5.82; in data set [4] it was 4.96; in [7], 8.09; in [9], 7.85; in [8], 5.00. Besides, the Retention_time in data set [3] turned out to be 2.9 min; in data set [5], 2.8 min; in [6], 4.24 min.

Turning to `O=[N+]([O-])/C=C1/NCCCN1Cc1ccc(Cl)nc1`, the LD50 in [1] was 10 mg/kg; in the data set with Musca domestica, 0.08 mg/kg. The pIC50 in [2] is 9.43; in [4], 4.09; in [7], 7.10; in [9], 6.74; in data set [8], 6.00.

On to `Clc1ccc(C2CC3CCC2N3)cn1` (racemic) [EPIBATIDINE], for which the LD50 in [1] is 0.06 mg/kg; with Musca domestica, > 25 mg/kg. For the same compound, the pIC50 in [2] was 6.37; in data set [4], 6.80; in [7] it was 10.43; in [8], 7.51.

Consider `N=c1sccn1Cc1ccc(Cl)nc1`, for which the LD50 was 0.7 mg/kg in [1] and > 5 mg/kg in the data set with Musca domestica. The pIC50 in data set [2] is 6.73; in data set [4] it was 5.10; in [7] it was 8.85; in data set [8], 5.40. Further, the Retention_time came out at 3.02 min in data set [3], 2.98 min in data set [5] and 4.21 min in data set [6].

For the compound `O=[N+]([O-])NC1=NCCN1Cc1ccc(Cl)nc1` [IMIDACLOPRID], in [1], the LD50 amounted to 40 mg/kg. Besides, the pIC50 in data set [2] was 8.34; in data set [4], < 3.52; in [7] it was 5.59; in data set [9], 4.85; in data set [8], 3.57. In addition, the Retention_time is listed as 4.84 min in data set [3], 4.87 min in [5] and 4.82 min in [6].

What is called inhibition is the percentage by which the read-out fell short of the control. As to `O=[N+]([O-])/N=C1\NCCN1Cc1ccc(Cl)nc1` [IMIDACLOPRID], the inhibition in [10] was 39%. Besides, the LD50 with Musca domestica was 0.02 mg/kg.

For the compound `CN1CCC[C@H]1c1cccnc1` [NICOTINE], the LD50 in [1] was 6 mg/kg; with Musca domestica it was > 50 mg/kg. Also, the pIC50 in data set [2] was 5.40; in [4], 4.68. For the same compound, the figures for the Retention_time in data set [3], in data set [5] and in [6] were 3.18 min, 3.16 min and 11.23 min, respectively.

As to `N#C/N=C1\SCCN1Cc1ccc(Cl)nc1` [THIACLOPRID], the figures for the LD50 (in data set [1]; in the data set with Musca domestica) were 25 mg/kg and 0.03 mg/kg, respectively. Further, the pIC50 in [2] is 8.57; in data set [4] it was 3.92; in data set [7] it was 6.07; in data set [8], 4.00. The Retention_time in data set [3] amounted to 6.06 min; in data set [5], 6.07 min; in data set [6] it was 6.05 min.
